{"source": "ChEMBL document CHEMBL4699522", "about": "“Androsamide, a Cyclic Tetrapeptide from a Marine Nocardiopsis sp., Suppresses Motility of Colorectal Cancer Cells” (J Nat Prod, 2020)", "key": {"[1]": {"system": "Caco-2", "assay": "Inhibition of epithelial-mesenchymal transition in human Caco-2 cells assessed as decrease in Twist protein expression at 0.65 to 1.3 uM after 24 hrs by Western blot analysis", "type": "functional, cell-based", "conditions": "dose microM 0.65-1.3, time 24.0 hrs", "summary_of_the_method": "(§1)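 2 × 10^5 Caco2 cells per well treated 24 h at nontoxic concentrations. Lysates separated by SDS-PAGE and probed with primary antibodies, then HRP-conjugated secondaries. Luminescence band densities normalized to α-tubulin and compared with DMSO-treated cells. Means ± SEM, n = 3.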"}, "[2]": {"system": "Caco-2", "assay": "Inhibition of epithelial-mesenchymal transition in human Caco-2 cells assessed as decrease in ZEB1 mRNA expression at 0.65 to 1.3 uM after 24 hrs by qRT-PCR analysis", "type": "functional, cell-based", "conditions": "dose microM 0.65-1.3, time 24.0 hrs", "summary_of_the_method": "(§2)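 Caco2 treated 24 h at 0.65 or 1.3 μM. Total RNA isolated, and 1 μg reverse-transcribed. Quantified by SYBR green real-time PCR. Fold change derived from cycle-threshold values, normalized to GAPDH, and compared with DMSO-treated cells. Means ± SEM, n = 3.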"}, "[3]": {"system": "Caco-2", "assay": "Inhibition of cell motility in human Caco-2 cells assessed as reduction in CAPN1 mRNA expression at 0.65 to 1.3 uM by RT2 Profiler PCR Array", "type": "functional, cell-based", "conditions": "dose microM 0.65-1.3"}, "[4]": {"system": "HCT-116", "assay": "Cytotoxicity against human HCT-116 cells assessed as reduction in cell viability after 48 hrs by MTT assay", "type": "functional, cell-based", "summary_of_the_method": "(§3)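 MTT read-out. Cells seeded at (2-3) × 10^3/well, incubated 12 h, then exposed to 3.125–100 μM for 48 h, with MTT added for the final 4 h. Absorbance read at 540 nm. Viability is normalized to DMSO-treated cells. IC50 computed by statistical software. Means ± SEM, n = 3. AGS cells were grown in RPMI, Caco2 and HCT116 in DMEM, all with 10% FBS, at 37 °C and 5% CO2.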"}, "[5]": {"system": "Caco-2", "assay": "Inhibition of epithelial-mesenchymal transition in human Caco-2 cells assessed as increase in E-cadherin mRNA expression after 24 hrs by qRT-PCR analysis", "type": "functional, cell-based", "conditions": "dose microM 0.65-1.3, time 24.0 hrs", "summary_of_the_method": "as §2"}, "[6]": {"system": "Caco-2", "assay": "Inhibition of cell migration in human Caco-2 cells after 24 hrs by fluorescence microscope based Boyden-Chamber cell migration assay", "type": "functional", "conditions": "dose microM 0.15-1.3, time 24.0 hrs", "summary_of_the_method": "(§4)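 Boyden chambers coated with 1% gelatin. Caco2 seeded at 2.5 × 10^6 cells/mL in 0.2% BSA medium; the lower chamber has 0.2% BSA medium with 10 μg/mL fibronectin. Exposed to 0.15, 0.65 or 1.3 μM for 24 h at 37 °C. Invaded cells fixed, Diff-Quick stained and counted in five random fields by fluorescence microscopy. Expressed relative to DMSO control; three replicates.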"}, "[7]": {"system": "Caco-2", "assay": "Inhibition of cell motility in human Caco-2 cells assessed as reduction in RAC2 mRNA expression at 0.65 to 1.3 uM by RT2 Profiler PCR Array", "type": "functional, cell-based", "conditions": "dose microM 0.65-1.3"}, "[8]": {"system": "Caco-2", "assay": "Cytotoxicity against human Caco-2 cells assessed as reduction in cell viability after 48 hrs by MTT assay", "type": "functional, cell-based", "summary_of_the_method": "as §3"}, "[9]": {"system": "Caco-2", "assay": "Induction of apoptosis in human Caco-2 cells at 13 to 16 uM after 6 hrs by annexin V-FITC/propidium iodide staining based flow cytometric analysis", "type": "functional, cell-based", "conditions": "dose microM 13-16, time 6.0 hrs"}, "[10]": {"system": "HCT-116", "assay": "Induction of apoptosis in human HCT-116 cells at 21 to 26 uM after 6 hrs by annexin V-FITC/propidium iodide staining based flow cytometric analysis", "type": "functional, cell-based", "conditions": "dose microM 21-26, time 6.0 hrs"}, "[11]": {"system": "Caco-2", "assay": "Inhibition of epithelial-mesenchymal transition in human Caco-2 cells assessed as decrease in Snail mRNA expression at 0.65 to 1.3 uM after 24 hrs by qRT-PCR analysis", "type": "functional, cell-based", "conditions": "dose microM 0.65-1.3, time 24.0 hrs", "summary_of_the_method": "as §2"}, "[12]": {"system": "Caco-2", "assay": "Inhibition of epithelial-mesenchymal transition in human Caco-2 cells assessed as decrease in Slug mRNA expression at 0.65 to 1.3 uM after 24 hrs by qRT-PCR analysis", "type": "functional, cell-based", "conditions": "dose microM 0.65-1.3, time 24.0 hrs", "summary_of_the_method": "as §2"}, "[13]": {"system": "Caco-2", "assay": "Inhibition of epithelial-mesenchymal transition in human Caco-2 cells assessed as decrease in ZEB2 mRNA expression at 0.65 to 1.3 uM after 24 hrs by qRT-PCR analysis", "type": "functional, cell-based", "conditions": "dose microM 0.65-1.3, time 24.0 hrs", "summary_of_the_method": "as §2"}, "[14]": {"system": "Caco-2", "assay": "Inhibition of epithelial-mesenchymal transition in human Caco-2 cells assessed as decrease in N-cadherin mRNA expression after 24 hrs by qRT-PCR analysis", "type": "functional, cell-based", "conditions": "dose microM 0.65-1.3, time 24.0 hrs", "summary_of_the_method": "as §2"}, "[15]": {"system": "Caco-2", "assay": "Inhibition of epithelial-mesenchymal transition in human Caco-2 cells assessed as decrease in N-cadherin protein expression at 0.65 to 1.3 uM after 24 hrs by Western blot analysis", "type": "functional, cell-based", "conditions": "dose microM 0.65-1.3, time 24.0 hrs", "summary_of_the_method": "as §1"}, "[16]": {"system": "Caco-2", "assay": "Inhibition of epithelial-mesenchymal transition in human Caco-2 cells assessed as increase in E-cadherin protein expression at 0.65 to 1.3 uM after 24 hrs by Western blot analysis", "type": "functional, cell-based", "conditions": "dose microM 0.65-1.3, time 24.0 hrs", "summary_of_the_method": "as §1"}, "[17]": {"system": "Caco-2", "assay": "Inhibition of epithelial-mesenchymal transition in human Caco-2 cells assessed as decrease in Twist mRNA expression at 0.65 to 1.3 uM after 24 hrs by qRT-PCR analysis", "type": "functional, cell-based", "conditions": "dose microM 0.65-1.3, time 24.0 hrs", "summary_of_the_method": "as §2"}, "[18]": {"system": "Caco-2", "assay": "Inhibition of epithelial-mesenchymal transition in human Caco-2 cells assessed as decrease in Snail protein expression at 0.65 to 1.3 uM after 24 hrs by Western blot analysis", "type": "functional, cell-based", "conditions": "dose microM 0.65-1.3, time 24.0 hrs", "summary_of_the_method": "as §1"}, "[19]": {"system": "Caco-2", "assay": "Inhibition of epithelial-mesenchymal transition in human Caco-2 cells assessed as decrease in vimentin mRNA expression after 24 hrs by qRT-PCR analysis", "type": "functional, cell-based", "conditions": "dose microM 0.65-1.3, time 24.0 hrs", "summary_of_the_method": "as §2"}, "[20]": {"system": "Caco-2", "assay": "Inhibition of cell migration in human Caco-2 cells at 1.3 uM after 24 hrs by fluorescence microscope based Boyden-Chamber cell migration assay relative to control", "type": "functional", "summary_of_the_method": "as §4"}, "[21]": {"system": "AGS", "assay": "Cytotoxicity against human AGS cells assessed as reduction in cell viability after 48 hrs by MTT assay", "type": "functional, cell-based", "summary_of_the_method": "as §3"}, "[22]": {"system": "Caco-2", "assay": "Inhibition of cell migration in human Caco-2 cells at 1.3 uM after 6 hrs by K1-Fluo RT fluorescence confocal microscope based transwell assay relative to control", "type": "functional", "summary_of_the_method": "(§5)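 Migration through uncoated Boyden chambers. (2.0-2.5) × 10^5 Caco2 cells seeded in medium with 0.2% BSA. The lower chamber holds 0.2% BSA medium plus 10 μg/mL fibronectin as chemoattractant. Treated at 0.15, 0.65 or 1.3 μM for 6 h at 37 °C. Migrated cells fixed, Diff-Quick stained and counted in five random fields by confocal microscopy. Expressed relative to DMSO control; triplicate.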"}, "[23]": {"system": "Caco-2", "assay": "Inhibition of cell migration in human Caco-2 cells after 6 hrs by K1-Fluo RT fluorescence confocal microscope based transwell assay", "type": "functional", "conditions": "dose microM 0.15-1.3, time 6.0 hrs", "summary_of_the_method": "as §5"}}, "note": "Activity calls are given as the source filed them. Non-standard residues stand in square brackets, D forms with d. Residues, ends and D or L forms follow the SMILES beside them. NMeTrp(4-OMe) = CN[C@@H](Cc1c[nH]c2cccc(OC)c12)C(=O)O; NMeM = CN[C@@H](CCSC)C(=O)O"}
{"smiles": "CC[C@H](C)[C@@H]1NC(=O)[C@H]([C@@H](C)O)NC(=O)[C@H](Cc2c[nH]c3cccc(OC)c23)N(C)C(=O)[C@H](CCSC)N(C)C1=O", "note": "(cyclo(I[NMeM][NMeTrp(4-OMe)]T))", "values": [{"measurement": "inhibition", "setting": "[1]", "result": "Active"}, {"measurement": "inhibition", "setting": "[2]", "result": "Active"}, {"measurement": "inhibition", "setting": "[3]", "result": "Active"}, {"measurement": "Activity", "setting": "[4]", "result": "Dose-dependent effect"}, {"measurement": "IC50", "setting": "[4]; HCT-116, 48 h", "result": 21, "unit": "µM"}, {"measurement": "inhibition", "setting": "[5]", "result": "Dose-dependent effect"}, {"measurement": "inhibition", "setting": "[6]", "result": "Dose-dependent effect"}, {"measurement": "inhibition", "setting": "[7]", "result": "Active"}, {"measurement": "Activity", "setting": "[8]", "result": "Dose-dependent effect"}, {"measurement": "IC50", "setting": "[8]; Caco-2, 48 h", "result": 13, "unit": "µM"}, {"measurement": "Activity", "setting": "[9]", "result": "Active"}, {"measurement": "Activity", "setting": "[10]", "result": "Active"}, {"measurement": "inhibition", "setting": "[11]", "result": "Active"}, {"measurement": "inhibition", "setting": "[12]", "result": "Active"}, {"measurement": "inhibition", "setting": "[13]", "result": "Active"}, {"measurement": "inhibition", "setting": "[14]", "result": "Dose-dependent effect"}, {"measurement": "inhibition", "setting": "[15]", "result": "Active"}, {"measurement": "inhibition", "setting": "[16]", "result": "Active"}, {"measurement": "inhibition", "setting": "[17]", "result": "Active"}, {"measurement": "inhibition", "setting": "[18]", "result": "Active"}, {"measurement": "inhibition", "setting": "[19]", "result": "Dose-dependent effect"}, {"measurement": "inhibition at 1.3 µM", "setting": "[20]", "result": 45, "unit": "%"}, {"measurement": "Activity", "setting": "[21]", "result": "Dose-dependent effect"}, {"measurement": "IC50", "setting": "[21]", "result": 18, "unit": "µM"}, {"measurement": "inhibition at 1.3 µM", "setting": "[22]", "result": 50, "unit": "%"}, {"measurement": "inhibition", "setting": "[23]", "result": "Dose-dependent effect"}]}
